# Laboratory results taken from ChEMBL document CHEMBL4706709, “Withanolides from dietary tomatillo suppress HT1080 cancer cell growth by targeting mutant IDH1” (Bioorg Med Chem, 2021).
# The source made the active and inactive calls. No cut-off for these calls is given here.
# What was measured:
# HT-1080 [1] = test: Induction of apoptosis in human HT-1080 cells assessed as viable cells at 6.5 uM measured after 48 hrs by Annexin V-FITC/propidium iodide staining based flow cytometry (reference value: 66.6%); assay type: functional; conditions: read-out: Activity
# HT-1080 [2] = test: Induction of apoptosis in human HT-1080 cells assessed as necrotic cells at 6.5 uM measured after 48 hrs by Annexin V-FITC/propidium iodide staining based flow cytometry (reference value: 30.2%); assay type: functional
# HT-1080 [3] = test: Induction of apoptosis in human HT-1080 cells assessed as appearance of densely stained nucleus at 3.25 to 6.5 uM measured after 48 hrs by Hoechst 33258 and DAPI staining based fluorescence microscopic analysis; assay type: functional, cell-based; conditions: dose 3.25-6.5 µM
# Summary of the method: (§1)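 HT1080 cells exposed 48 h to 3.25 or 6.5 μM compound. Blocked 2 h, then stained 30 min with Hoechst 33258. Nuclear morphology viewed by fluorescence microscopy (×200).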
# HT-1080 [4] = test: Induction of apoptosis in human HT-1080 cells assessed as early apoptotic cells at 6.5 uM measured after 48 hrs by Annexin V-FITC/propidium iodide staining based flow cytometry (reference value: 0%); assay type: functional
# [5] = system: Isocitrate dehydrogenase [NADP] cytoplasmic (Homo sapiens), O75874 [R132H]; test: Inhibition of IDH1 […] assessed as increase in p53 expression at 3.25 to 6.5 uM measured after 48 hrs by DAPI staining based immunofluorescence microscopic analysis; assay type: cell-based; conditions: dose 3.25-6.5 µM
# Summary of the method: (§2)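 HT1080 cells on slides exposed 48 h to 3.25 or 6.5 μM compound. Fixed in 4% paraformaldehyde 15 min, permeabilised with 0.1% Triton X-100 for 5 min at 4 °C, blocked 2 h in 5% BSA. Primary antibody (H3K9me3, HIF-1α or p53, 1:100) overnight at 4 °C. Fluorescent secondary (1:500) 1 h in the dark, DAPI counterstain, imaged.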
# HT-1080 [6] = test: Induction of apoptosis in human HT-1080 cells assessed as nuclear fragmentation at 3.25 to 6.5 uM measured after 48 hrs by Hoechst 33258 and DAPI staining based fluorescence microscopic analysis; assay type: functional, cell-based; conditions: dose 3.25-6.5 µM; summary of the method: as §1
# [7] = system: Isocitrate dehydrogenase [NADP] cytoplasmic (Homo sapiens), O75874 [R132H]; test: Inhibition of IDH1 […] assessed as down regulation of H3K9me3 expression at 6.5 uM measured after 48 hrs by DAPI staining based immunofluorescence microscopic analysis; assay type: cell-based; summary of the method: as §2
# HT-1080 [8] = test: Induction of apoptosis in human HT-1080 cells assessed as late apoptotic cells at 6.5 uM measured after 48 hrs by Annexin V-FITC/propidium iodide staining based flow cytometry (reference value: 3.2%); assay type: functional
# HT-1080 [9] = test: Antiproliferative activity against human HT-1080 cells transfected with shIDH1 R132C assessed as reduction in cell proliferation at 1.25 to 10 uM measured after 48 hrs by CCK8 assay; assay type: functional, cell-based; conditions: dose 1.25-10 µM
# Summary of the method: (§3)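 HT1080 cells (IDH1 R132C) in high-glucose DMEM with 10% FBS, 37 °C, 5% CO2. Adherent cells exposed to compound in fresh medium for 48 h, DMSO kept below 0.5%. Viability by CCK8, absorbance at 450 nm. Three repeats.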
# [10] = biological target: Isocitrate dehydrogenase [NADP] cytoplasmic (Homo sapiens, UniProt O75874); test: Inhibition of wild-type IDH1 (unknown origin) in presence of sodium(D)-isocitrate and NADP+
# Summary of the method: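 Wild-type IDH1 purified at 43 nM in 50 mM HEPES pH 7.5 with 50 μM sodium D-isocitrate, 4 mM MgCl2 and 1 mM NADP+. NADPH production monitored at 340 nm. IC50 from mean of three independent assays.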
# [11] = system: Isocitrate dehydrogenase [NADP] cytoplasmic (Homo sapiens), O75874 [R132H]; test: Inhibition of IDH1 […] assessed as reduction in HIF-1alpha accumulation at 3.25 to 6.5 uM measured after 48 hrs by DAPI staining based immunofluorescence microscopic analysis; assay type: cell-based; conditions: dose 3.25-6.5 µM; summary of the method: as §2
# [12] = system: Isocitrate dehydrogenase [NADP] cytoplasmic (Homo sapiens), O75874 [R132H]; test: Inhibition of IDH1 […] assessed as reduction in R-2-HG concentration measured after 48 hrs by LC-MS/MS analysis; assay type: cell-based; conditions: dose 0.94-30 µM
# Summary of the method: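 HT1080 cells treated 48 h with 0.94–30 μM compound or DMSO. Medium diluted in methanol and centrifuged. R-2-HG in the supernatant quantified by LC-MS/MS (ESI, MRM) on a C18 column, gradient of methanol against 10 mM ammonium acetate pH 7.4. Peak area normalised to internal standard, IC50 from the dose–response curve.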
# HT-1080 [13] = test: Antiproliferative activity against human HT-1080 cells assessed as reduction in number of EdU-positive cells measured after 24 hrs by EdU and DAPI staining based fluorescence microscopic analysis; assay type: functional, cell-based; conditions: dose 3.25-6.5 µM
# Summary of the method: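 Log-phase HT1080 cells treated 24 h with 3.25 or 6.5 μM compound or DMSO. Then 50 μM EdU in serum-free DMEM for 2 h. Fixed in 4% paraformaldehyde, quenched with glycine, permeabilised with 0.5% Triton X-100. Apollo dye reaction for 30 min, DAPI nuclear counterstain, fluorescence microscopy. Three repeats.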
# [14] = biological target: T1, Isocitrate dehydrogenase [NADP] cytoplasmic (Homo sapiens, UniProt O75874, R132H); test: Binding affinity to C-terminal His6-tagged IDH1 R132H mutant (unknown origin) expressed in Escherichia coli BL21 (DE) measured after 20 mins by Red-NHS fluorescence dye-based microscale thermophoresis analysis
# Summary of the method: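 IDH1 R132H fluorescently labelled (RED kit) and used at 20 nM in 20 mM HEPES pH 7.5 with 0.05% Tween-20. Mixed 1:1 with a ligand dilution series, 20 min at room temperature. Loaded in standard capillaries, 10 min at 25 °C. Thermophoresis read at 20% laser and 100% LED power, Kd fitted from the curve.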
# HT-1080 [15] = test: Antiproliferative activity against human HT-1080 cells assessed as reduction in cell proliferation measured after 48 hrs by CCK8 assay; assay type: functional, cell-based; conditions: HT-1080, 48 h; summary of the method: as §3
# [16] = system: Isocitrate dehydrogenase [NADP] cytoplasmic (Homo sapiens), O75874 [R132H]; test: Inhibition of IDH1 […] assessed as down regulation of H3K9me3 expression at 3.25 to 6.5 uM measured after 48 hrs by Western blot analysis; assay type: cell-based; conditions: dose 3.25-6.5 µM
# Summary of the method: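 HT1080 cells in 6-well plates treated 48 h. Lysed in RIPA, protein measured by BCA. Run on 12% SDS-PAGE, blotted to PVDF, blocked in 5% milk 1 h. Probed with H3K9me3 primary antibody, β-actin also available, then HRP secondary.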
# [17] = biological target: T1, Isocitrate dehydrogenase [NADP] cytoplasmic; test: Inhibition of C-terminal His6-tagged IDH1 R132H mutant (unknown origin) expressed in Escherichia coli BL21 (DE) using alpha-ketoglutarate as substrate preincubated for 10 mins followed by substrate addition and measured at 1 min interval for 20 mins in presence of NADPH
# Summary of the method: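 His-tagged IDH1 R132H at 2 μM in 50 mM HEPES pH 7.5 with 4 mM MgCl2 and 100 μM NADPH. Compound preincubated with enzyme 10 min, then reaction started with 2 mM α-KG. NADPH consumption read at 340 nm every 1 min for 20 min. IC50 from mean of three independent assays.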
# T1 sequence (O75874 2-414 R132H limits assumed): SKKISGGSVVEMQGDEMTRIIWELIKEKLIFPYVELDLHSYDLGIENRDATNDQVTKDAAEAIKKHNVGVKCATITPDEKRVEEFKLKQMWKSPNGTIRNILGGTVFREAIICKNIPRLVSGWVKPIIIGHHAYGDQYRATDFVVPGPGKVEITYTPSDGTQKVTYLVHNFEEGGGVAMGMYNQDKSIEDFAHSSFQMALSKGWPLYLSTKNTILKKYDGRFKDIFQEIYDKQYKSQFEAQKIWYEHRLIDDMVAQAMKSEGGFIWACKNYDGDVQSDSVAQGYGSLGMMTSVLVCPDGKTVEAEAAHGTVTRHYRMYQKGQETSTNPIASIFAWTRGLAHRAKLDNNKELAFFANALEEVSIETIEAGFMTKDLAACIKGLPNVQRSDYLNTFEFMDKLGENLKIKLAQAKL
# Isocitrate dehydrogenase [NADP] cytoplasmic (Homo sapiens), O75874 [R132H], sequence (O75874 whole entry R132H): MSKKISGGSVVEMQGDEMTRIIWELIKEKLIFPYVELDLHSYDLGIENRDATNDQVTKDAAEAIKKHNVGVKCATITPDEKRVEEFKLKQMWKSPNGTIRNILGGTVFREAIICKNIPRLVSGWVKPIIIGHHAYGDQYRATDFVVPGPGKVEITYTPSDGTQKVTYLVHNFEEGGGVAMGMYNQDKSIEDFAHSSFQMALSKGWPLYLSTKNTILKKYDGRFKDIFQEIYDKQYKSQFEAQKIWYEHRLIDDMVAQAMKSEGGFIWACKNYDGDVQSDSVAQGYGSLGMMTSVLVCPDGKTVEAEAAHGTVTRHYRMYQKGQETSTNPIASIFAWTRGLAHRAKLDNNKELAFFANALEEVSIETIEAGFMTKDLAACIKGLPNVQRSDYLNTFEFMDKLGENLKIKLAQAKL
# Isocitrate dehydrogenase [NADP] cytoplasmic (Homo sapiens, UniProt O75874), sequence (O75874 whole entry): as the sequence (O75874 whole entry R132H) above, with H132R counted along it
Compound,viability at 6.5 µM (HT-1080 [1]) [%],Activity (HT-1080 [2]) [%],Activity (HT-1080 [3]),Activity (HT-1080 [4]) [%],inhibition [5],Activity (HT-1080 [6]),inhibition [7],Activity (HT-1080 [8]) [%],Activity (HT-1080 [9]),IC50 [10] [µM],inhibition [11],inhibition [12],Activity (HT-1080 [13]),Kd [14] [µM],IC50 (HT-1080 [15]) [µM],inhibition [16],IC50 [17] [µM]
C[C@@]12C[C@H]3OC(=O)[C@@H]1CO[C@]14O[C@@]5([C@H]2C1=O)[C@@]3(C)OC(=O)[C@@]5(O)CC[C@H]1[C@H]4C[C@H]2O[C@]23CC=CC(=O)[C@]13C,19.9,1.1,Active,55,Active,Active,Active,23.9,Active,> 200,Active,Dose-dependent effect,Dose-dependent effect,15.3,2.41,Active,0.63
C[C@]12C(=O)C=CCC1=CC[C@@H]1[C@@H]2CC[C@]2(O)C(=O)O[C@@]3(C)[C@H]4C[C@]5(C)[C@@H](CO[C@@]16O[C@@]32[C@H]5C6=O)C(=O)O4 [PHYSALIN B],,,,,,,,,,> 200,,,,45.3,,,1.26
